DDE Tn7 FP inh – disrupts Tn7 cyclic peptide binding to fibrin D-Dimer-E complex; P02675; FP displacement of FITC-Tn7 peptide from fibrin DD(E); 0% = median of compound wells per plate; inhibition, % at 8.3 µM; hit rate 0.13% among 370,000;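 active = inhibition above the mean of compounds falling within the control limits plus 3 SD of them, cut at about 14% in these data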;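 note: 0% = plate median of compound wells and 100% = 10 µM Aha-Tn7 peptide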
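Also added: labelled Tn7 tracer, 0.1 µM; Assay system: human fibrin DD(E) protein; Amount: 2 µM fibrin DD(E); Schedule: 10 min compound pre-incubation, 3 h probe incubation at room temperature; Repeats: one replicate per compound; Read-out basis: percent inhibition; Measured by: fluorescence polarization of the labelled Tn7 tracer.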
ABCG2 inh – inhibitors of human ABCG2 transporter, ABCB1 counter-screen; Q9UNQ0; IgMXP3 cells, JC-1 efflux, flow cytometry; inhibition, % at 6.6 µM; hit rate 0.1% among 190,000;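 active = inhibition above 80%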;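 note: 0% = DMSO and 100% = nicardipine control wells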
Target sequence (Q9UNQ0 whole entry, looked up): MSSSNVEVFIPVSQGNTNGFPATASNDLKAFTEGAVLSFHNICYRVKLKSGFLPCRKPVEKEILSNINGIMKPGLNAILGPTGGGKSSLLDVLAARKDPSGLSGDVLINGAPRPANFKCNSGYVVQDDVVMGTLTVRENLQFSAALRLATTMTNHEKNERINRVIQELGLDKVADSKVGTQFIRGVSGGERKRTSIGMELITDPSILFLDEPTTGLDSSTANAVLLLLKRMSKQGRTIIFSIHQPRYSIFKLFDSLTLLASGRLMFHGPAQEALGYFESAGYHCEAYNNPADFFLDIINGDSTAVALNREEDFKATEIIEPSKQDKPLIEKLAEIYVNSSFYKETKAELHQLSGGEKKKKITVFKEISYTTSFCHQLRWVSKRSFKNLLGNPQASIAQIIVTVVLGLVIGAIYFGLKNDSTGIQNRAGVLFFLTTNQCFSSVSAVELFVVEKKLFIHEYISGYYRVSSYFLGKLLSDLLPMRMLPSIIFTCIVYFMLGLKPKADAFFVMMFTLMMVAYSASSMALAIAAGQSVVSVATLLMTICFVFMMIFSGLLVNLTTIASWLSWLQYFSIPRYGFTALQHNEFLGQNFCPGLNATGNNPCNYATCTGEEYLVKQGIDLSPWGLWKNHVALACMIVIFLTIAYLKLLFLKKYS
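Test system: ABCG2 IgMXP3 and barcoded ABCB1 CCRF-Adr cell mix; Schedule: cells with compound and JC-1, 10 min at 25 °C, rotating, no wash; Technique: flow cytometry of retained JC-1 fluorescence; Measure: % inhibition of efflux relative to nicardipine and DMSO; Controls: nicardipine high and DMSO low controls.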
DDE Tn6 FP inh – inhibitors of Tn6 peptide binding to human fibrin DD(E) | hit rate 0.21% among 370,000 | Fibrin DD(E) TRITC-Tn6 fluorescence polarization displacement | inhibition, % at 8.3 µM | P02675;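 active = inhibition above a per-campaign cutoff: mean of compounds within control limits plus 3 SD, cut at about 15% in these data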;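 note: 0% = median of all compound wells on the plate and 100% = blocking peptide control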
ABCB1 inh – human ABCB1 inhibition, ABCG2 as counter-screen; P08183; CCRF-Adr cells, JC-1 efflux, flow cytometry; inhibition, % at 6.6 µM; hit rate 0.067% among 190,000; in the data active = inhibition above about 40%;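 note: 0% = vehicle and 100% = reference inhibitor; higher value means more JC-1 retained so stronger ABCB1 efflux block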
GRK2 aptamer HTS – blocks RNA aptamer binding to human GRK2; P25098; bead flow cytometry, FAM-aptamer displacement from GRK2; inhibition of aptamer binding, % at 10 µM; hit rate 0.59% among 330,000;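 active = inhibition of aptamer binding above 40%, roughly 3 SD of noise, on plates passing a quality check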;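 note: median bead fluorescence of bound FAM aptamer so fluorescent compounds give negative values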
Ins promoter up – MIN6 insulin promoter up-regulation | z-score at 5 µM | hit rate 0.3% among 190,000 | MIN6 insulin promoter-GFP reporter, high-content imaging; stronger effect = higher value | AID 1625;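 active = z-score above 3 at 5 µM with at least 500 cells counted in the well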
GRK2 inh confirm – confirmation of human GRK2 inhibitors displacing RNA aptamer; shares compounds with GRK2 aptamer HTS; bead-bound GRK2, FAM-aptamer displacement, flow cytometry; aptamer displacement, % at 10 µM; hit rate 4% among 2,000; AID 504451;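 active = aptamer displacement above 40%, near three times the noise of non-fluorescent compounds, on plates passing quality checks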;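 note: negative values mostly reflect intrinsic compound fluorescence rather than true enhancement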
Aptamer quench 1 – counter-screen for GRK2 aptamer inhibitors: fluorescent aptamer quenchers | shares compounds with GRK2 aptamer HTS | Fluorescent RNA aptamer beads, quenching, flow cytometry; stronger effect = higher value | fluorescence change (kMESF span), kMESF (no concentration beside the values) | 110 tested, under 10 active | AID 504521;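 active = compounds whose bead fluorescence drops by more than 37 kMESF across the dose range, marking them as dye quenchers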
FAM quench CP1 – quenches fluorescent RNA aptamer, GRK2 hit artifact | fluorescence response (% of DMSO), % at 10 µM | 2,000 tested, under 10 active | Carboxyfluorescein RNA aptamer on beads, flow cytometry quenching; stronger effect = lower value | AID 504580 | shares compounds with GRK2 aptamer HTS;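 active = compounds that quench the bead-bound fluorescent RNA probe, cutting fluorescence to under half of the solvent control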;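 note: counterscreen run without GRK2 so only probe quenching by compound is measured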
GRK2 confirm 2 – human GRK2 inhibition confirmation, cherry pick 2; shares compounds with GRK2 aptamer HTS; bead-bound GRK2, FAM-aptamer displacement, flow cytometry; inhibition of aptamer binding, % at 10 µM; 360 tested, under 10 active; AID 504782;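 active = inhibition of aptamer binding above 40%, about triple the noise seen with nonglowing compounds, on plates passing quality control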;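 note: negative values mostly come from compounds that fluoresce themselves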
Aptamer quench3 – counter-screen for GRK2 aptamer inhibitors: fluorescent aptamer quenchers | Streptavidin beads, FAM-RNA aptamer fluorescence quenching, flow cytometry | change in fluorescence (kMESF span), kMESF (concentration not given with the values) | 25 tested, under 10 active | AID 504819 | shares compounds with GRK2 aptamer HTS;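 active = compounds quenching the bead-bound labeled aptamer, with fluorescence dropping by more than 37 kMESF over the dose range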
FAM quench CP2 – aptamer fluorescence quenching in GRK2 counter-screen; carboxyfluorescein RNA aptamer beads, flow cytometry quenching; stronger effect = lower value; 360 tested, under 10 active; fluorescence response vs DMSO, % at 10 µM; AID 588494; shares compounds with GRK2 aptamer HTS;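 active = response vs DMSO under 50%, meaning signal dropped by over half, treated as fluorescence quencher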;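 note: labelled aptamer on streptavidin beads without GRK2 as a quench counter-screen; 100% = bead fluorescence of DMSO wells and lower means quenching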
FAM quench DR – aptamer fluorescence quenching in GRK2 powder counter-screen | shares compounds with GRK2 aptamer HTS | Bead-bound FAM RNA aptamer fluorescence quenching, flow cytometry; stronger effect = lower value | fluorescence ratio to DMSO, % at 11.1 µM | 35 tested, under 10 active;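 active = compounds that dim the fluorescent label, raw bead signal shifting by over 33 units between lowest and highest dose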
* marks the source's active call; other numbers are inactive results; · = not tested or not shown. Compounds with a hit are over-represented: about 0.99% of the library has one in this group of screens.

SMILES	DDE Tn7 FP inh	ABCG2 inh	DDE Tn6 FP inh	ABCB1 inh	GRK2 aptamer HTS	Ins promoter up	GRK2 inh confirm	FAM quench CP1	others
CCN(CC)c1ccc(NC(=O)CSc2nnc(-c3ccc(Cl)cc3)n2Cc2ccco2)cc1	1	·	1	·	·	·	·	·
Cc1occc1C(=O)N/N=C/C(Br)=C/c1ccccc1	-5	1	-4	0	39	-0.55	1	94
Cc1ccc(N(CN2CCCC2=O)C(=O)c2ccccc2)cc1	-9	-3	0	0	67*	0.4	1	99
CNC[C@@H]1OCc2cnnn2CCCC(=O)N([C@@H](C)CO)C[C@H]1C	-2	·	1	·	·	·	·	·
O=S1(=O)c2ccc(N3CC[C@@H](O)C3)cc2O[C@H]2CCN1C2	3	·	4	·	·	·	·	·
O=C(Nc1cccc(-c2nc3ncccc3o2)c1)c1sc2ccccc2c1Cl	-6	0	-3	0	0	·	·	·
CC(=O)N/C(=N\c1nc(C)cc(C)n1)Nc1ccccc1Cl	-6	·	5	·	·	·	·	·
O=C(Nc1cccc(-c2nc3ncccc3o2)c1)c1sc2cc(Cl)ccc2c1Cl	5	-5	1	-7	75*	-1.2	-1	105
O=C(CSc1nc2ccccc2c(=O)n1-c1ccc(F)cc1)Nc1ccc(N2CCOCC2)cc1	8	0	6	0	1	-0.41	·	·
COc1ccc(/C=C2\SC(=S)N(N3C(=O)CCC3=O)C2=O)cc1O	6	-1	-6	-1	1	1	12	60
COc1ccc(Cc2nnc(SC)[nH]c2=O)cc1OC	-13	0	7	0	51*	1	-1	98
O=Cc1nc(-c2ccccc2Cl)n2ccccc12	-1	2	-6	1	45*	1.2	-5	97
OCC1(CCCc2ccccc2)CCN(Cc2cnc(N3CCOCC3)s2)CC1	6	0	0	0	0	-0.29	-2	94
C#CCN1CC(N(C)CCOC(=O)c2cc3ccccc3[nH]2)CS1(=O)=O (centres undefined)	-7	·	-6	·	·	·	·	·
CC(Cc1c[nH]c2ccccc12)C(=O)O (centres undefined)	6	9	1	0	21	0.39	·	·
COc1ccc(-n2c3nc4ccccc4nc3c3c(=N)oc(C)nc32)cc1	-10	5	4	0	86*	-0.12	·	·	GRK2 confirm 2=-1;FAM quench CP2=100
COc1ccc2oc(C(=O)N(Cc3ccco3)Cc3cccs3)c(C)c2c1	1	·	-7	·	80*	·	0	97
COC(=O)c1ccccc1NC(=O)CCS(=O)(=O)c1ccc(Br)s1	-1	22	-7	1	3	0.16	0	103	Aptamer quench 1=1.2;FAM quench DR=99
O=C1c2ccccc2C(=O)c2c(NCc3cccnc3)cccc21	1	7	6	2	3	2.4	·	·
Cn1c(CCNC(=O)c2ccccc2)nc2cc(NC(=O)C3CCCCC3)ccc21	-8	7	7	0	1	0.2	-8	99
Cc1noc(C)c1COc1ccc(C(=O)OCC(=O)NCc2ccccc2Cl)cc1	4	4	6	1	4	·	·	·
Nc1ccc(Cn2ccc3c4c(N)nc(N)nc4ccc32)cc1	9	·	2	·	·	·	·	·
O=C(O)C1=CC[C@@H](c2ccc(Cl)cc2)N(S(=O)(=O)c2ccc(Cl)cc2)[C@H]1c1ccc(F)cc1	-2	·	-6	·	0	·	·	·
CC(=O)Oc1ccc2c(=O)c(-c3ccccc3)coc2c1	2	4	4	0	38	-0.49	1	93
O=C(CCc1ccccc1)N[C@H]1[C@H](OCc2ccccc2)CCC[C@@]12C(=O)N(Cc1ccccc1)c1ccc(-c3ccsc3)cc12	-4	·	3	·	·	·	·	·
SMILES	DDE Tn7 FP inh	ABCG2 inh	DDE Tn6 FP inh	ABCB1 inh	GRK2 aptamer HTS	Ins promoter up	GRK2 inh confirm	FAM quench CP1	others
Cc1nn(CC(=O)N(C)Cc2ccc(F)cc2)c(C)c1[N+](=O)[O-]	3	31	3	12	100*	0.9	·	·	GRK2 confirm 2=7;FAM quench CP2=102
O=C1/C(=C\c2ccc(-c3ccccc3Cl)o2)SC(=S)N1CC1CCCO1 (centres undefined)	2	-2	7	-1	51*	0.37	36	108
O=c1[nH]cccc1-c1nc2ccccc2[nH]1	-4	·	-4	·	0	·	·	·
COC(=O)[C@]12C[C@H](CC(=O)N3CCN(C(=O)C4CC4)CC3)C(=O)N(CCC3=CCCCC3)C1=C[C@H](C1CCCC1)O[C@@H]2C	-5	·	-6	·	·	·	·	·
Cc1cc(C(=O)COC(=O)c2nccnc2N)c(C)n1C	3	7	-10	1	2	0	·	·
CC(C(=O)N1CCc2ccccc21)N1CCN(S(=O)(=O)c2cccs2)CC1 (centres undefined)	-1	·	-6	·	4	·	·	·
CCOC(=O)N1CCN(C(=O)CCC(=O)N2CCOc3ccc(C)cc32)CC1	-4	3	-4	0	93*	-0.19	-2	98
Cc1cc(C)c(C)c(S(=O)(=O)N2C(=S)NC(=O)C2CC(C)C)c1C (centres undefined)	1	0	2	0	96*	-0.07	-3	102
COc1ccc(-c2c(C#CC(C)(C)O)c3ccccc3n2C)cc1	-2	·	0	·	94*	·	·	·	GRK2 confirm 2=-11;FAM quench CP2=96
Cc1ccc(-n2c(C)cc(/C=c3/sc4nc5ccccc5n4c3=O)c2C)cc1	·	-2	·	-1	1	0.05	·	·
COc1ccc(S(=O)(=O)Nc2ccc3c(c2)n(C)c(=O)n3C)cc1	1	1	-1	0	19	-0.8	1	67
Fc1ccccc1CN1CCCN(C(=S)Nc2cccc(Cl)c2)C1	5	2	-4	0	1	-0.85	·	·
Cc1cc(-c2ccc(Br)s2)nc(-n2cccc2)n1	-6	2	-6	0	·	-0.75	·	·

From PubChem
